Test results taken from ChEMBL document CHEMBL1131023, “Identification of a dihydropyridine as a potent alpha1a adrenoceptor-selective antagonist that inhibits phenylephrine-induced contraction of the human prostate” (J Med Chem, 1998).

Columns and labels:
[1] = target: T1, Alpha-1A adrenergic receptor (Homo sapiens, UniProt P35348); test: Binding affinity determined by displacement of [3H]prazosin from alpha-1A adrenergic receptor
T1 sequence (P35348 whole entry): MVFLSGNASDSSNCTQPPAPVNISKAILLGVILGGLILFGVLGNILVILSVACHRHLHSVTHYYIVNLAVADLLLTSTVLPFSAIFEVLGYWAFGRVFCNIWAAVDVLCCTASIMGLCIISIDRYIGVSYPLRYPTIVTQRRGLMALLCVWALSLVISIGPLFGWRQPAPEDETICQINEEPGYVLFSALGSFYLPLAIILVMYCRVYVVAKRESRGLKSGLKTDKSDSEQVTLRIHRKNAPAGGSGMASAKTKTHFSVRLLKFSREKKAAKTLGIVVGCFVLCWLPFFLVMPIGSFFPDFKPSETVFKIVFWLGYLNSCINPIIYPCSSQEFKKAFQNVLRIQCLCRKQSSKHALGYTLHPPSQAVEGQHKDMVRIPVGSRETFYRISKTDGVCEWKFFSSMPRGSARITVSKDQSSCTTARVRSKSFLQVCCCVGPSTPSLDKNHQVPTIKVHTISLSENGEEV

[2] = target: Voltage-gated L-type calcium channel (Rattus norvegicus, UniProt P22002+Q02485+P27732); test: Binding affinity at the L-type [Ca2+] channel from rat brain homogenate by [3H]nitrendipine displacement.; assay type: tissue-based
[3] = target: T2, Alpha-2A adrenergic receptor (Homo sapiens, UniProt P08913); test: Binding affinity determined by displacement of [3H]rauwolscine from alpha-2A adrenergic receptor
T2 sequence (P08913 whole entry): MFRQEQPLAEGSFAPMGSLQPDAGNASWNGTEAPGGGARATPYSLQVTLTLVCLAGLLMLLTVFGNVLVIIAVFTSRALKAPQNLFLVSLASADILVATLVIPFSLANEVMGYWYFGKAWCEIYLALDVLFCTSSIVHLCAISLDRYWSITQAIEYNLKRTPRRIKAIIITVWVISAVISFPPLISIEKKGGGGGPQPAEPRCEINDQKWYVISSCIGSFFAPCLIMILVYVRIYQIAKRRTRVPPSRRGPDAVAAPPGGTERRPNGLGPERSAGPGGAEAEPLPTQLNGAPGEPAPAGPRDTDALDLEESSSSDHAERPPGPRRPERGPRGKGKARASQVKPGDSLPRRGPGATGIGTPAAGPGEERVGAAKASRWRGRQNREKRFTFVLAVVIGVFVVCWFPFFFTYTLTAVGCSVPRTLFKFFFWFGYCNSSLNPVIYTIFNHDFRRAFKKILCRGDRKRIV
In short: (§1)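 Radioligand displacement binding at the cloned receptor, incubated for 30 min.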

[4] = target: T3, Alpha-1B adrenergic receptor (Homo sapiens, UniProt P35368); test: Binding affinity determined by displacement of [3H]prazosin from alpha-1B adrenergic receptor
T3 sequence (P35368 whole entry): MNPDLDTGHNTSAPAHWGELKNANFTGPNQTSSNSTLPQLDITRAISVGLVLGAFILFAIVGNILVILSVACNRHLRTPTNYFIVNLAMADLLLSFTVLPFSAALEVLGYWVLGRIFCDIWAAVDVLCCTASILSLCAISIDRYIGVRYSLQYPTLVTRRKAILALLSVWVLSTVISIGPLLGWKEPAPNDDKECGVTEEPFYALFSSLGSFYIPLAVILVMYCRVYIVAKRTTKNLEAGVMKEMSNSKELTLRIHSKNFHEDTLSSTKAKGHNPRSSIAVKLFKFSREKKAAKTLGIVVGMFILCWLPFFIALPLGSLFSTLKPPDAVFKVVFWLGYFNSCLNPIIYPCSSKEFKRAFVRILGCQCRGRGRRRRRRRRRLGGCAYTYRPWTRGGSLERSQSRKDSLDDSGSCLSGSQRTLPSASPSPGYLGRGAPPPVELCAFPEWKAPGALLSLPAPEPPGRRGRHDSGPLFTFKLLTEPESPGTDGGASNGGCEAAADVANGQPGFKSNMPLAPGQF

[5] = target: T4, Alpha-2B adrenergic receptor (Homo sapiens, UniProt P18089); test: Binding affinity determined by displacement of [3H]rauwolscine from alpha-2B adrenergic receptor
T4 sequence (P18089 whole entry): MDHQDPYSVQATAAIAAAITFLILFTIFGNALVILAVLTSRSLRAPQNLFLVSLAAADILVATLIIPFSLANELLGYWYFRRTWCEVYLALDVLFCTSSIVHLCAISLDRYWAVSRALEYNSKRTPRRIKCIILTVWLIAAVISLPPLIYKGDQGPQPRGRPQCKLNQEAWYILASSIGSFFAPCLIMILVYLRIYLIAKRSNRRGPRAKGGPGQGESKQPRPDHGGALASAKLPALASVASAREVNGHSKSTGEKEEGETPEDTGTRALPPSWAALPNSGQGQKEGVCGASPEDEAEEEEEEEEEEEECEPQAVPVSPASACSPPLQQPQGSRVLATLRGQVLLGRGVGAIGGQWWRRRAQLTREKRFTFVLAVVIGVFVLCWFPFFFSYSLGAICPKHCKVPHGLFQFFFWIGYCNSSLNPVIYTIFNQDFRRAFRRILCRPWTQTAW

[6] = target: T5, Alpha-2C adrenergic receptor (Homo sapiens, UniProt P18825); test: Binding affinity assayed by displacement of [3H]rauwolscine from human alpha-2C adrenergic receptor; in short: as §1
T5 sequence (P18825 whole entry): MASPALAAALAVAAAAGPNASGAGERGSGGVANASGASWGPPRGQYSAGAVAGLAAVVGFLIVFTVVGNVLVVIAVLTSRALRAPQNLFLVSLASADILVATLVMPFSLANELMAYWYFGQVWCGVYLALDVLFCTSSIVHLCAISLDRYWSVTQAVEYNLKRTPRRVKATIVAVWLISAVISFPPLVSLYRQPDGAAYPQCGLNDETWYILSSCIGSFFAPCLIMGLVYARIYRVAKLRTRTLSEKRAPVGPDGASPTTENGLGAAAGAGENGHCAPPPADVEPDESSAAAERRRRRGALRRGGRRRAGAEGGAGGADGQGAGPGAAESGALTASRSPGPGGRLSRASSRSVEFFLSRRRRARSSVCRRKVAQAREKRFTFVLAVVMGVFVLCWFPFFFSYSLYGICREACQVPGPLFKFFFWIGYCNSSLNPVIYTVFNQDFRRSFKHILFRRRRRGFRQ

[7] = target: T6, Alpha-1D adrenergic receptor (Homo sapiens, UniProt P25100); test: Binding affinity determined by displacement of [3H]prazosin from alpha-1D adrenergic receptor; in short: as §1
T6 sequence (P25100 whole entry): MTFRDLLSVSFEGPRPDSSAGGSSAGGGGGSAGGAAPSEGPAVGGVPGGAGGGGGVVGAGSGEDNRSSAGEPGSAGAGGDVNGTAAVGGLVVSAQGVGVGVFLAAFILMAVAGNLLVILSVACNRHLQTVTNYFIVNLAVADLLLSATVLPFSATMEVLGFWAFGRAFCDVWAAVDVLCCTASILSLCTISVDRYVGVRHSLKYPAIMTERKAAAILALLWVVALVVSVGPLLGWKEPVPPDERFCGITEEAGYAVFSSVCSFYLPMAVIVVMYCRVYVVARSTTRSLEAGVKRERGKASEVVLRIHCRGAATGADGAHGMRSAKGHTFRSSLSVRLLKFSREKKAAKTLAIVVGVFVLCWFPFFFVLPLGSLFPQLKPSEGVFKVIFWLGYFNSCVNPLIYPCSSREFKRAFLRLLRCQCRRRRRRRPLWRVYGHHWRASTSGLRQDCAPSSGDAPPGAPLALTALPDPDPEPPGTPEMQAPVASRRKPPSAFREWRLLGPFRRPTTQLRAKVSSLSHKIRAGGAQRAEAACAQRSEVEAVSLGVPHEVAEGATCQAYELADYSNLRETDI

| SMILES | Ki [1] [µM] | Log Ki [2] | Ki [3] [µM] | Ki [4] [µM] | Ki [5] [µM] | Ki [6] [µM] | Ki [7] [µM] |
| --- | --- | --- | --- | --- | --- | --- | --- |
| CNC(=O)C1=C(C)NC(C)=C(C(=O)NCCCN2CCC(c3ccccc3)(c3ccccc3)CC2)C1c1ccc2c(c1)OCO2 (stereo not given) | 0.0162 | – | 2.09 | 1.78 | 0.575 | 1.02 | – |
| CC(=O)C1=C(C)NC(C)=C(C(=O)NCCCN2CCC(c3ccccc3)(c3ccccc3)CC2)C1c1ccc([N+](=O)[O-])cc1 (stereo not given) | – | < -6 | – | – | – | – | – |
| CCC1=C(C(N)=O)C(c2ccc([N+](=O)[O-])cc2)C(C(=O)NCCCN2CCC(c3ccccc3)(c3ccccc3)CC2)=C(CC)N1 (stereo not given) | – | – | 0.355 | – | – | – | – |
| CC1=C(C(N)=O)C(c2ccc([N+](=O)[O-])cc2)C(C(=O)NCCCN2CCC(c3ccccc3)(c3ccccc3)CC2)=C(C)N1 (single isomer, unassigned; (+)) | – | – | – | – | 0.407 | – | 0.398 |
| CC1=C(C(N)=O)C(c2ccc([N+](=O)[O-])cc2)C(C(=O)NCCCN2CCC(c3ccccc3)(c3ccccc3)CC2)=C(C)N1 (single isomer, unassigned; (-)) | – | – | – | – | 0.282 | – | 0.224 |
| CC1=C(C(N)=O)C(c2ccc([N+](=O)[O-])cc2)C(C(=O)NCCCN2CCC(c3ccccc3)(c3ccccc3)CC2)=C(C)N1 (stereo in doubt; 19) | – | < -6 | – | – | – | – | – |

Other lines, results leading:

| Ki [1] [µM] | Log Ki [2] | Ki [3] [µM] | Ki [4] [µM] | Ki [5] [µM] | Ki [6] [µM] | Ki [7] [µM] | SMILES |
| --- | --- | --- | --- | --- | --- | --- | --- |
| 0.0204 | < -6 | 0.676 | 0.24 | 0.49 | 0.245 | 0.501 | CO/C(O)=C1\C(C)=NC(C)=C(C(=O)N(C)CCCN2CCC(c3ccccc3)(c3ccccc3)CC2)C1c1ccc([N+](=O)[O-])cc1 (stereo not given) |
| 0.00182 | < -6 | 0.759 | 0.151 | 1.26 | 0.871 | 0.38 | CO/C(O)=C1\C(C)=NC(C)=C(C(=O)NCCCN2CCC(c3ccccc3)(c3ccccc3)CC2)C1c1ccc(C#N)cc1 (stereo not given) |
| 0.00871 | < -6 | 0.447 | 0.0776 | 0.513 | 0.245 | 1.15 | CO/C(O)=C1\C(C)=NC(C)=C(C(=O)NCCN2CCC(c3ccccc3)(c3ccccc3)CC2)C1c1ccc([N+](=O)[O-])cc1 (stereo not given) |
| 0.0363 | -6.43 | 1.58 | 0.138 | 0.891 | 0.631 | 0.741 | CO/C(O)=C1\C(C)=NC(C)=C(C(=O)NCCCN2CCC(c3ccccc3)(c3ccccc3)CC2)C1c1ccc2ccccc2c1 (stereo not given) |
